Columns and labels:
[1] = Exploratory PK-PD relationship, safety endpoints; type: in vivo, human; conditions: AUC(0-τ), Cmax and Cτ; except serum creatinine and CRCL
Outline: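 This was an exploratory graphical analysis in phase 2b/3 treatment-naive patients. Individual predicted steady-state Cτ, Cmax and AUC(0-τ) came from the final population model, using actual doses and assuming no inter-occasion variability. They were plotted against change from baseline in serum creatinine, creatinine clearance, urine albumin:creatinine ratio, ALT and total bilirubin, both as maximal change over 48 weeks and as change at week 48.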

[2] = system: organic cation transporter, OCT2; conditions: cited from earlier work
[3] = Individual predicted steady-state PK parameters; type: in vivo, human; conditions: for Tmax / AUC / Cmax: human, plasma, oral; for AUC: AUC(0-τ); for AUC / Cmax / Cτ: steady state
Outline: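 Individual parameters were empirical Bayes estimates from the final population model, using each subject's actual dose after repeat dosing. AUC(0-τ) was Dose/([CL/F_i]/F). Cmax, tmax and Cτ came from simulated steady-state concentration–time profiles using individual parameters, assuming no inter-occasion variability and zero residual variability. Summary statistics were computed.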

Population PK model = type: in vivo, human
[4] = system: viral strains harboring major integrase resistance mutations selected for by raltegravir and elvitegravir; conditions: in vitro; mutations selected for by RAL and EVG; cited from earlier work
[5] = 10 mg, ING111521, 10 mg once daily, geometric mean (95% CI)
[6] = 10 mg, SPRING-1, 10 mg once daily, geometric mean (95% CI)
[7] = 50 mg, ING111521, 50 mg once daily, geometric mean (95% CI)
[8] = 50 mg, SPRING-2, 50 mg once daily, geometric mean (95% CI)
[9] = NONMEM point estimate, inter-individual variability
[10] = NONMEM point estimate, listed as DTG

Question: For C[C@@H]1CCO[C@H]2Cn3cc(C(=O)NCc4ccc(F)cc4F)c(=O)c(O)c3C(=O)N12 [dolutegravir, Dolutegravir], which “Relationship between DTG exposure and the safety endpoints” value [1] is on record?
Answer: The value was “No relationship”.

Question: And the “Inhibition of OCT2” value [2]?
Answer: The value was “known to inhibit”.

Question: What about the Tmax [3] of the same molecule?
Answer: Its Tmax is about 2 h.

Question: And the Tmax ([3]; 10 mg)?
Answer: The Tmax was 1.66 h.

Question: And the AUC [3, 5]?
Answer: The AUC was 9330 ng·h/mL.

Question: What about the AUC [3, 6] of the same molecule?
Answer: Its AUC is 14300 ng·h/mL.

Question: And the Cmax [3, 5]?
Answer: The Cmax was 691 ng/mL.

Question: What about the Cmax [3, 6] of the same molecule?
Answer: The Cmax was 957 ng/mL.

Question: What about the Tmax ([3]; 50 mg) of the same molecule?
Answer: The Tmax was 1.94 h.

Question: And the AUC [3, 7]?
Answer: Its AUC is 41300 ng·h/mL.

Question: And the AUC ([3]; 50 mg, SPRING-1, 50 mg once daily, geometric mean (95% CI))?
Answer: The AUC was 53800 ng·h/mL.

Question: What about the AUC [3, 8] of the same molecule?
Answer: Its AUC is 53600 ng·h/mL.

Question: And the Cmax [3, 7]?
Answer: Its Cmax is 2940 ng/mL.

Question: What about the Cmax [3, 8] of the same molecule?
Answer: Its Cmax is 3690 ng/mL.

Question: And the Cτ ([3]; 50 mg once daily, three studies pooled (n = 449), geometric mean)?
Answer: The Cτ was 1.11 µg ml^–1.

Question: What about the Cτ ([3]; ING111521, 10 mg once daily, geometric mean (95% CI)) of the same molecule?
Answer: The Cτ was 0.168 (0.136, 0.208) µg ml^–1.

Question: What about the Cτ ([3]; ING111521, 50 mg once daily, geometric mean (95% CI)) of the same molecule?
Answer: Its Cτ is 0.785 (0.689, 0.895) µg ml^–1.

Question: And the Cτ ([3]; SPRING-1, 10 mg once daily, geometric mean (95% CI))?
Answer: Its Cτ is 0.311 (0.281, 0.345) µg ml^–1.

Question: And the Cτ ([3]; SPRING-1, 25 mg once daily, geometric mean (95% CI))?
Answer: The Cτ was 0.530 (0.462, 0.609) µg ml^–1.

Question: And the Cτ ([3]; SPRING-1, 50 mg once daily, geometric mean (95% CI))?
Answer: Its Cτ is 1.17 (1.04, 1.33) µg ml^–1.

Question: And the Cτ ([3]; SPRING-2, 50 mg once daily, geometric mean (95% CI))?
Answer: Its Cτ is 1.10 (1.05, 1.15) µg ml^–1.

Question: What about the “ALAG (absorption lag-time)” value (Population PK model; NONMEM point estimate) of the same molecule?
Answer: The value was 0.263 h.

Question: What about the “ka (absorption rate constant)” value (Population PK model; NONMEM point estimate) of the same molecule?
Answer: Its value is 2.24 h^–1.

Question: What about the “F ∼ 10 mg” value (Population PK model; NONMEM point estimate, factor on F for 10 mg dose) of the same molecule?
Answer: Its value is 1.24.

Question: And the “F ∼ GENDER” value (Population PK model; NONMEM point estimate, factor on F for females)?
Answer: Its value is 1.21.

Question: And the “ω^2V (variance of random effect of V/F)” value (Population PK model; [9])?
Answer: Its value is 0.0188.

Question: And the “ω^2ka (variance of random effect of ka)” value (Population PK model; [9])?
Answer: Its value is 0.224.

Question: And the “ALAG (absorption lag-time)” value (Population PK model; [10])?
Answer: The value was 0.263 (0.0942, 0.432) h.

Question: What about the “ka (absorption rate constant)” value (Population PK model; [10]) of the same molecule?
Answer: Its value is 2.24 (1.56, 2.92) h^–1.

Question: What about the “V/F ∼ WT” value (Population PK model; NONMEM point estimate, power coefficient (WT/70)) of the same molecule?
Answer: Its value is 0.768.

Question: What about the “σ^2prop (proportional residual error)” value (Population PK model; NONMEM point estimate, residual variability) of the same molecule?
Answer: The value was 0.0704.

Question: What about the “CL/F range over age in analysis population” value (Population PK model; age 18–68 years) of the same molecule?
Answer: The value was 0.772–0.998 l h^–1.

Question: And the ALAG (Population PK model; bootstrap median, 1000 runs)?
Answer: The ALAG was 0.262 h.

Question: And the CL/F (Population PK model; bootstrap median, 1000 runs)?
Answer: The CL/F was 0.901 l h^–1.

Question: And the “F ∼ 10 mg” value (Population PK model; bootstrap median, 1000 runs)?
Answer: Its value is 1.24.

Question: What about the “F ∼ GENDER” value (Population PK model; bootstrap median, 1000 runs) of the same molecule?
Answer: The value was 1.21.

Question: What about the V/F (Population PK model; bootstrap median, 1000 runs) of the same molecule?
Answer: Its V/F is 17.4 L.

Question: And the “V/F ∼ WT” value (Population PK model; bootstrap median, 1000 runs)?
Answer: Its value is 0.774.

Question: And the ka (Population PK model; bootstrap median, 1000 runs)?
Answer: Its ka is 2.21 h^–1.

Question: What about the “σ^2prop” value (Population PK model; bootstrap median, 1000 runs) of the same molecule?
Answer: Its value is 0.0698.

Question: And the “ω^2CL” value (Population PK model; bootstrap median, 1000 runs)?
Answer: Its value is 0.0539.

Question: And the “ω^2V” value (Population PK model; bootstrap median, 1000 runs)?
Answer: The value was 0.0182.

Question: What about the “ω^2ka” value (Population PK model; bootstrap median, 1000 runs) of the same molecule?
Answer: The value was 0.217.

Question: What about the “Increase in CL/F for study ING111521” value (Population PK model; compared with SPRING-1 and SPRING-2) of the same molecule?
Answer: Its value is 35%.

Question: And the “Oral bioavailability (F) higher in female subjects” value (Population PK model; compared with males, mean)?
Answer: Its value is 21%.

Question: What about the Vd/F (Population PK model; human, plasma, oral) of the same molecule?
Answer: Its Vd/F is 17.4 L.

Question: And the “Apparent clearance higher in current smokers” value (Population PK model; vs non-current smokers, mean)?
Answer: Its value is 16%.

Question: What about the “CL/F range over weights in analysis population” value (Population PK model; weight 39–135 kg) of the same molecule?
Answer: The value was 0.697–1.20 l h^–1.

Question: What about the “V/F range over weights in analysis population” value (Population PK model; weight 39–135 kg) of the same molecule?
Answer: The value was 11.1 to 28.8 L.

Question: What about the “Activity against viral strains harboring major integrase resistance mutations” value [4] of the same molecule?
Answer: The value was “retains activity”.

From paper PMC4574835 (British Journal of Clinical Pharmacology, 2015)
